Calls of active or inactive are those of the source. The calls are words filed in the database; no cut-off is given here.

Data set [1] concerns Mus musculus. Briefly: Hepatotoxicity in Balb/c mouse infected with Trypanosoma cruzi MHOM/Pe/2011/Arequipa DTU 5 trypamastigotes assessed as increase in ratio of serum ALT to GPT level at […], po once daily for 5 consecutive days starting from day 75 post infection measured on day 127 post infection by biochemical analysis relative to control. The class given is toxicity, organism-based. The following applies: in vivo.

The subject of data set [2] is Trypanosoma cruzi. The experiment in a line: Antitrypanosomal activity against Trypanosoma cruzi MHOM/Pe/2011/Arequipa DTU 5 trypamastigotes infected in Balb/c mouse assessed as reduction in parasitaemia reactivation in lung tissue at 100 mg/kg, po pretreated once daily for 5 consecutive days starting from day 75 post infection followed by cyclophosphamide-induced immunosuppression on day 100 post infection every 4 days for a maximum of 3 doses measured on day 127 post infection by PCR method. Type of data set: functional. On the set-up: scale not given: the % may be the effect or the level left. The procedure, abridged: (§1)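 Necropsy on day 127 pi after oral treatment and cyclophosphamide immunosuppression. Tissue DNA was amplified by PCR targeting the ~300 bp T. cruzi SOD gene, 200 nM each primer, 30 cycles with 55.5 °C annealing. Products run on 2 % agarose; positive organs counted out of six mice.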

The subject of data set [3] is Mus musculus. Briefly: Hepatotoxicity in Balb/c mouse infected with Trypanosoma cruzi MHOM/Pe/2011/Arequipa DTU 5 trypamastigotes assessed as change in ratio of serum ALT to GPT level at 20 mg/kg, po once daily for 5 consecutive days starting from day 75 post infection measured on day 127 post infection by biochemical analysis relative to control. Type of data set: toxicity, organism-based. The note with it: in vivo. The method, boiled down:
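Serum clinical chemistry in Arequipa-infected female BALB/c mice. Oral 20 mg·kg-1 per day for 5 days, started day 10 or day 75 pi. Samples taken at day 16 pi or day 81 pi, and on necropsy day. Markers: CK-MB and LDH (U/L), AST, ALT and alkaline phosphatase (U/L), total bilirubin. Results scored relative to infected untreated controls; uninfected reference n = 15.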

Data set [4] deals with Mus musculus. Briefly: Hepatotoxicity in Balb/c mouse infected with Trypanosoma cruzi MHOM/Pe/2011/Arequipa DTU 5 trypamastigotes assessed as increase in alkaline phosphatase level at 20 mg/kg, po once daily for 5 consecutive days starting from day 75 post infection measured on day 81 post infection by biochemical analysis relative to control. The class given is toxicity, organism-based. The following applies: in vivo.

The test system of data set [5] is Trypanosoma cruzi. The experiment in a line: Antitrypanosomal activity against Trypanosoma cruzi MHOM/Pe/2011/Arequipa DTU 5 trypamastigotes infected in Balb/c mouse assessed as reduction in parasitaemia reactivation in adipose tissue at 20 mg/kg, po pretreated once daily for 5 consecutive days starting from day 10 post infection followed by cyclophosphamide-induced immunosuppression on day 100 post infection every 4 days for a maximum of 3 doses measured on day 127 post infection by PCR method. The class given is functional. Also noted: scale not given: the % may be the effect or the level left. The procedure, abridged: as §1

Data set [6] has as its system Trypanosoma cruzi. Briefly: Antitrypanosomal activity against Trypanosoma cruzi MHOM/Pe/2011/Arequipa DTU 5 trypamastigotes infected in Balb/c mouse assessed as reduction in Ig-G level in serum at 20 mg/kg, po pretreated once daily for 5 consecutive days starting from day 75 post infection followed by cyclophosphamide-induced immunosuppression on day 100 post infection every 4 days for a maximum of 3 doses measured on day 127 post infection by ELISA. The class given is functional, organism-based. The procedure, abridged:
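Female BALB/c mice (8-10 weeks, 20-25 g), six per group, infected i.p. with 5 x 10^5 Arequipa bloodstream trypomastigotes. Compound was given orally once daily for 5 days from day 10 or day 75 pi, at 20 mg·kg-1 per day in 5 % DMSO/0.5 % HPMC. Anti-T. cruzi IgG in serum was measured by ELISA with Fe-SOD antigen, read as OD 490 nm.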
A general note: In an ELISA, binding on a coated surface is turned into a signal by an enzyme label.

The test system of data set [7] is Mus musculus. The experiment in a line: Hepatotoxicity in Balb/c mouse infected with Trypanosoma cruzi MHOM/Pe/2011/Arequipa DTU 5 trypamastigotes assessed as increase in ratio of serum AST to GOT level at 20 mg/kg, po once daily for 5 consecutive days starting from day 75 post infection measured on day 81 post infection by biochemical analysis relative to control. The following applies: in vivo. The class given is toxicity, organism-based.

Regarding `COc1ccc(C(=O)CCN2CCN(c3ccc([N+](=O)[O-])cc3)CC2)cc1`, the Activity entry in the data set on Mus musculus [1] was “<= 10%”.
On to `COc1ccc(C(=O)CCN2CCN(c3ccc(Cl)cc3)CC2)cc1`, for which the Activity with Trypanosoma cruzi [2] came out at 78%.
`O=C(Cn1ccnc1[N+](=O)[O-])NCc1ccccc1` [BENZNIDAZOLE]: the Activity was < 10% in the data set on Mus musculus [3], > 40% in the data set with Mus musculus [4], 33% in the data set with Trypanosoma cruzi [5] and “<= 20%” in the data set with Mus musculus [7]. In addition, the result in the data set on Trypanosoma cruzi [6] was Active.

For the origin of these results see ChEMBL document CHEMBL4118256, “Second Generation of Mannich Base-Type Derivatives with in Vivo Activity against Trypanosoma cruzi” (J Med Chem, 2018).
